Source: ChEMBL document CHEMBL1149534, “3-Arylamino-2H-1,2,4-benzothiadiazin-5-ol 1,1-dioxides as novel and selective CXCR2 antagonists” (Bioorg Med Chem Lett, 2007)
In brackets after ≈: the same amount, converted by molar mass.

Columns and labels:
[1] = target: T1, C-X-C chemokine receptor type 2 (Homo sapiens, UniProt P25025); assay: Displacement of human recombinant [125I]IL8 from CXCR2 receptor expressed in CHO cells; assay type: cell-based
T1 sequence (P25025 whole entry): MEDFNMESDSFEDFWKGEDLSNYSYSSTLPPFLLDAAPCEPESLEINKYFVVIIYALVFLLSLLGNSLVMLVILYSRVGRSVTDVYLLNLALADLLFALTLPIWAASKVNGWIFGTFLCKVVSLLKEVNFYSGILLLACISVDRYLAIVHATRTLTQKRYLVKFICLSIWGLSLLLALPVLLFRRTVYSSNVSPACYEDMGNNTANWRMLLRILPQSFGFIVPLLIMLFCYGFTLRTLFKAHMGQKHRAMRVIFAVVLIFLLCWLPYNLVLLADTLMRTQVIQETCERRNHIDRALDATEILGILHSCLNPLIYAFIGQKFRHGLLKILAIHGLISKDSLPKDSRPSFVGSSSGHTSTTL
How it was run: (§1)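 Membranes from CHO cells expressing CXCR1 or CXCR2, with ~0.25 nM human recombinant [125I]-IL-8 as radioligand, run in 96-well format. Values are the mean of three individual experiments.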

[2] = target: T2, C-X-C chemokine receptor type 1 (Homo sapiens, UniProt P25024); assay: Displacement of human recombinant [125I]IL8 from CXCR1 receptor expressed in CHO cells; assay type: cell-based; how it was run: as §1
T2 sequence (P25024 whole entry): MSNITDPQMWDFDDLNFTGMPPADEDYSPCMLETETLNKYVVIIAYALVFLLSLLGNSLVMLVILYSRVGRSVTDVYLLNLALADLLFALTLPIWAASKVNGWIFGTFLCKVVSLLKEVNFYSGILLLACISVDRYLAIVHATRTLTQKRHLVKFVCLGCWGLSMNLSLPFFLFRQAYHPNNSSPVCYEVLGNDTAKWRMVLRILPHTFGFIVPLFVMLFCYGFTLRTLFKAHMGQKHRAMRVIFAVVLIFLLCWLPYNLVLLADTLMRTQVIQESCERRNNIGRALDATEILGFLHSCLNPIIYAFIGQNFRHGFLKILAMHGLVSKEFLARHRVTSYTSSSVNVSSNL

[3] = target: T1, C-X-C chemokine receptor type 2; assay: Antagonist activity at CXCR2 receptor expressed in CHOK1 cells assessed as human IL8-induced calcium mobilization by FLIPR; assay type: functional, cell-based, CHO-K1
How it was run: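 Cells grown 24 h, loaded with Fluo-4 AM calcium dye, then exposed to compound at […] for 10 min at 37 °C. Ca2+ mobilization read on FLIPR as percent of maximal IL-8 response. IC50 taken as concentration giving 50% inhibition of the maximal IL-8 response.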

[4] = Solubility in phosphate buffer at pH 7.4; assay type: physicochemical
How it was run: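 Aqueous solubility measured in 0.05 M phosphate buffer, pH 7.4, containing 2% DMSO. High-throughput HPLC-based read-out.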

[5] = target: Interleukin-8 receptors, CXCR1/CXCR2 (Homo sapiens) (UniProt P25025+P25024); assay: Ratio of IC50 for CXCR2 receptor to IC50 CXCR1 receptor; assay type: protein assay
How it was run: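 Selectivity ratio from radioligand-binding IC50s at CXCR2 and CXCR1, using CHO-cell membranes expressing each receptor. Binding results are the mean of three individual experiments.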

[6] = target: T3, Adrenergic receptor alpha-1 (Homo sapiens, UniProt P35348+P25100+P35368); assay: Inhibition of adrenergic A1 receptor; assay type: protein assay
[7] = target: Beta-2 adrenergic receptor (Homo sapiens, UniProt P07550); assay: Inhibition of adrenergic beta2 receptor
[8] = target: T3, Adrenergic receptor alpha-1; assay: Inhibition of adrenergic alpha-1A receptor; assay type: protein assay
[9] = target: 5-hydroxytryptamine receptor 6 (Homo sapiens, UniProt P50406); assay: Inhibition of 5HT6 receptor
[10] = target: 5-hydroxytryptamine receptor 4 (Homo sapiens, UniProt Q13639); assay: Inhibition of 5HT4A receptor
Chain of 5-hydroxytryptamine receptor 4 (Q13639 whole entry): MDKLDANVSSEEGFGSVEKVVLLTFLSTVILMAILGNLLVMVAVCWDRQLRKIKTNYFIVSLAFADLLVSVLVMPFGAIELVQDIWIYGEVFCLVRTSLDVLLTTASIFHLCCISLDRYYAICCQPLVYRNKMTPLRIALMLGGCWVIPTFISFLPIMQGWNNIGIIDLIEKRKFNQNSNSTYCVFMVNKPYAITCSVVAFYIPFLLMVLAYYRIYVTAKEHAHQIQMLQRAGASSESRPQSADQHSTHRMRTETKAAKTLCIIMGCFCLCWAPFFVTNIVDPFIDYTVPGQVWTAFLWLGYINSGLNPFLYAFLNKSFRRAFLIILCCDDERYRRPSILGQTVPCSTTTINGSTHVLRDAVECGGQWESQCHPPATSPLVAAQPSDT

[11] = target: Plasminogen activator inhibitor 1 (Homo sapiens, UniProt P05121); assay: Inhibition of PAI1
[12] = target: 5-hydroxytryptamine receptor 7 (Homo sapiens, UniProt P34969); assay: Inhibition of 5HT7 receptor
Chain of 5-hydroxytryptamine receptor 7 (P34969 whole entry): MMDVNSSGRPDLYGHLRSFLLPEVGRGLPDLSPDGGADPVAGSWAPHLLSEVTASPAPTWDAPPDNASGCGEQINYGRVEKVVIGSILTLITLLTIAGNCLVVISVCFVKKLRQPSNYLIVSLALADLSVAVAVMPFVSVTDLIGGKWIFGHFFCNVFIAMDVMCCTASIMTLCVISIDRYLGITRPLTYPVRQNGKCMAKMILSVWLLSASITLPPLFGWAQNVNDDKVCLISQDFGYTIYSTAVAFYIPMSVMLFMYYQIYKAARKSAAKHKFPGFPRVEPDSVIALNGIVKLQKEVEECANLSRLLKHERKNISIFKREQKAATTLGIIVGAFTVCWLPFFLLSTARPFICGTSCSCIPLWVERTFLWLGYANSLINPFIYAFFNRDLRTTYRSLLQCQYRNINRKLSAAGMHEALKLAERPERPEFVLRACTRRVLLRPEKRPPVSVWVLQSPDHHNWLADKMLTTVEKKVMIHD

[13] = target: D(3) dopamine receptor (Homo sapiens, UniProt P35462); assay: Inhibition of dopamine D3 receptor
Chain of D(3) dopamine receptor (P35462 whole entry): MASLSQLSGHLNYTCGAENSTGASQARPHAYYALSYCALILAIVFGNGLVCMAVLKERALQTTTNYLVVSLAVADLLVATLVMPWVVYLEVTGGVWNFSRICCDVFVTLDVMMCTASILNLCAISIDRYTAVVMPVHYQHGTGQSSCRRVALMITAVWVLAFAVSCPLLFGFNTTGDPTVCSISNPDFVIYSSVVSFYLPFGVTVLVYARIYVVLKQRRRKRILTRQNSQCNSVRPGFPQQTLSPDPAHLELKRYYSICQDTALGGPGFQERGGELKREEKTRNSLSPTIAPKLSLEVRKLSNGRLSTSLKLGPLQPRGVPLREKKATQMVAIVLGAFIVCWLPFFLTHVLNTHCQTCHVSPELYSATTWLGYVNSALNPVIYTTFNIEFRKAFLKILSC

[14] = target: Mitogen-activated protein kinase 14 (Homo sapiens, UniProt Q16539); assay: Inhibition of P38alpha
[15] = target: 5-hydroxytryptamine receptor 1B (Homo sapiens, UniProt P28222); assay: Inhibition of 5HT1B receptor
Chain of 5-hydroxytryptamine receptor 1B (P28222 whole entry): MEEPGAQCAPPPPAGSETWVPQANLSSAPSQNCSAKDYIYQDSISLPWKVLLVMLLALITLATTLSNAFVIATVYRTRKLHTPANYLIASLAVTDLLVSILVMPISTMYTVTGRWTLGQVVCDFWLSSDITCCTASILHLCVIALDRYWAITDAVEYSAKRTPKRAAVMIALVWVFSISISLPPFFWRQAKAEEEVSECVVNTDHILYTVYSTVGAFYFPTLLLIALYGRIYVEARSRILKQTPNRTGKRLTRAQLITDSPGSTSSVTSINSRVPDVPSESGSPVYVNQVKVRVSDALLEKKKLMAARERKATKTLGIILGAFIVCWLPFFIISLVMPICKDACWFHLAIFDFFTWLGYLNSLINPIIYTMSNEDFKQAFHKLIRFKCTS

[16] = target: D(2) dopamine receptor (Homo sapiens, UniProt P14416); assay: Inhibition of dopamine D2 receptor
[17] = target: 5-hydroxytryptamine receptor 1D (Homo sapiens, UniProt P28221); assay: Inhibition of 5HT1D receptor
Chain of 5-hydroxytryptamine receptor 1D (P28221 whole entry): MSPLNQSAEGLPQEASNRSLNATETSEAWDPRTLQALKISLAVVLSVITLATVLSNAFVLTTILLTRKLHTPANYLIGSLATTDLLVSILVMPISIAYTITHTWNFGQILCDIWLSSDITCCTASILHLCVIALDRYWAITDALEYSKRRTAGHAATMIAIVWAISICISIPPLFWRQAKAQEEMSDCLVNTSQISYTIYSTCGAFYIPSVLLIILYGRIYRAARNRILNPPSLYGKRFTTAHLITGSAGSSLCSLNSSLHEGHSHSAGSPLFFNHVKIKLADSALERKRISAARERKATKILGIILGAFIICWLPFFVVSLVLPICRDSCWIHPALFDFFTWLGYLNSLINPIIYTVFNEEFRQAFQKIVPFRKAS

[18] = target: 5-hydroxytryptamine receptor 1A (Homo sapiens, UniProt P08908); assay: Inhibition of 5HT1A receptor
[19] = target: 5-hydroxytryptamine receptor 2C (Homo sapiens, UniProt P28335); assay: Inhibition of 5HT2C receptor
[20] = target: Histamine H3 receptor (Homo sapiens, UniProt Q9Y5N1); assay: Inhibition of histamine H3 receptor
Chain of Histamine H3 receptor (Q9Y5N1 whole entry): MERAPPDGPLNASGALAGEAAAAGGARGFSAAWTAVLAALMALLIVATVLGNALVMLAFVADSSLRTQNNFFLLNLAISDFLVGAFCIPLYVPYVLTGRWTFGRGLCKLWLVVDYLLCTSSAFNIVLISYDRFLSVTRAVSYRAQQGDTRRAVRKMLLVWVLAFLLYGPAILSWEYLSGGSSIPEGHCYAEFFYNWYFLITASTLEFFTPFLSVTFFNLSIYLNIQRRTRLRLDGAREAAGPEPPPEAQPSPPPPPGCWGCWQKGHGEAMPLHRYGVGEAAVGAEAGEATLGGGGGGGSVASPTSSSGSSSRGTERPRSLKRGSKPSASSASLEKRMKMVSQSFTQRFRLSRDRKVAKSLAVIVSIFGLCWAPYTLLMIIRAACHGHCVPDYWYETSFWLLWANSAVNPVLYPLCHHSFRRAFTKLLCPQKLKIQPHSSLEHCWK

[21] = target: Beta-1 adrenergic receptor (Homo sapiens, UniProt P08588); assay: Inhibition of adrenergic beta-1 receptor
[22] = target: Histamine H1 receptor (Homo sapiens, UniProt P35367); assay: Inhibition of histamine H1 receptor
Chain of Histamine H1 receptor (P35367 whole entry): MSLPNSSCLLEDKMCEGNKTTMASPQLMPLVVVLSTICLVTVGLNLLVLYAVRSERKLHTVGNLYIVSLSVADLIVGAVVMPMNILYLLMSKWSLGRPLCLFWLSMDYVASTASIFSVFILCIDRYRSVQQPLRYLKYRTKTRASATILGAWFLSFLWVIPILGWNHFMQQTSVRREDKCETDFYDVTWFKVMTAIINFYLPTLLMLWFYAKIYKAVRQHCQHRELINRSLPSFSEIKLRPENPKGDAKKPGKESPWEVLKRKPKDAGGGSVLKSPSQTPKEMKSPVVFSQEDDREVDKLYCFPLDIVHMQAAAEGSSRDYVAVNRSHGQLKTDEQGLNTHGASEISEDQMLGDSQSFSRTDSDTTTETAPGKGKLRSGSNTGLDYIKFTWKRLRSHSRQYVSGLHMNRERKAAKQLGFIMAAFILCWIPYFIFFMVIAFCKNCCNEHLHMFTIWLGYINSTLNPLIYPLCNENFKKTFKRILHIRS

[23] = target: Adenosine receptor A2a (Homo sapiens, UniProt P29274); assay: Inhibition of adenosine A2a receptor
Chain of Adenosine receptor A2a (P29274 whole entry): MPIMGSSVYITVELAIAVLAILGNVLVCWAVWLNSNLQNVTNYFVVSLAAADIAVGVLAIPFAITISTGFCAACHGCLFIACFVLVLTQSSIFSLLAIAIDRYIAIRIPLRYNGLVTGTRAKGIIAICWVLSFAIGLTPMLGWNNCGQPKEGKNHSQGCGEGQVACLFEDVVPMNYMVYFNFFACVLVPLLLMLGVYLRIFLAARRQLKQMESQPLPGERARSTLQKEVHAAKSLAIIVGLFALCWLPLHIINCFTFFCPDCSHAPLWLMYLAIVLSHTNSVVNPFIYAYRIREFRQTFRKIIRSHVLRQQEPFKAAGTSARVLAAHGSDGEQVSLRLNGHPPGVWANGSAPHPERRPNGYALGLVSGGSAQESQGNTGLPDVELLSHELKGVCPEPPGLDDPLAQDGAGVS

[24] = target: P2Y purinoceptor 1 (Homo sapiens, UniProt P47900); assay: Inhibition of P2Y1 receptor
Chain of P2Y purinoceptor 1 (P47900 whole entry): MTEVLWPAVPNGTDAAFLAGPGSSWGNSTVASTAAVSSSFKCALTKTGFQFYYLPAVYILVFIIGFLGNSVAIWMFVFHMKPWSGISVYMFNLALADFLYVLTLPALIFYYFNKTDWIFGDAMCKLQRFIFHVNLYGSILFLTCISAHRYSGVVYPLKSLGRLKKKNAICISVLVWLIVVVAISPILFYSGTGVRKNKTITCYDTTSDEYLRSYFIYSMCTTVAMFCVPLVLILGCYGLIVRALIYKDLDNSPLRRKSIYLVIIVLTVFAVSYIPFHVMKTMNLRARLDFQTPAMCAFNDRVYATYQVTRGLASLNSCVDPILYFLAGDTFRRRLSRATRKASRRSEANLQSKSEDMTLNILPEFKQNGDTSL

[25] = target: Cytochrome P450 3A4 (Homo sapiens, UniProt P08684); assay: Inhibition of human CYP3A4; assay type: ADME
Chain of Cytochrome P450 3A4 (P08684 whole entry): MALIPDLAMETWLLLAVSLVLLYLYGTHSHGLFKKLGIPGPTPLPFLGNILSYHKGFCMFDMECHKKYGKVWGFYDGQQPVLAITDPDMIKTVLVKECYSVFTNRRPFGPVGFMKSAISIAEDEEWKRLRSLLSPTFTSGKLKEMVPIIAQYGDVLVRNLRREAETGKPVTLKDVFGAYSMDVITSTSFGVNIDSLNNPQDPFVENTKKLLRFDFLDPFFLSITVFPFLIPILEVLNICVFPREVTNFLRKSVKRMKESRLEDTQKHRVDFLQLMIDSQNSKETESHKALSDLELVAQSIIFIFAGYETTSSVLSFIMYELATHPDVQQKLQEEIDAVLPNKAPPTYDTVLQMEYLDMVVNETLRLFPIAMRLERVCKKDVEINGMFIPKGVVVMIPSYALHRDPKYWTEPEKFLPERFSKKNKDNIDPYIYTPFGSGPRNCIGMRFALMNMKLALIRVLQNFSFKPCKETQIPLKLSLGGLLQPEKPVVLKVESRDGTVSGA

[26] = target: Cytochrome P450 2C9 (Homo sapiens, UniProt P11712); assay: Inhibition of human CYP2C9
[27] = Volume of distribution at steady state in rat at 1.6 mg/kg, iv and 3.2 mg/kg, po; assay type: ADME, organism-based; details: in vivo, read-out: Vdss
[28] = Half life in rat at 1.6 mg/kg, iv and 3.2 mg/kg, po; assay type: ADME, organism-based; details: in vivo
[29] = Bioavailability in rat at 3.2 mg/kg, po; assay type: ADME, organism-based; details: in vivo
[30] = target: Cytochrome P450 2D6 (Homo sapiens, UniProt P10635); assay: Inhibition of human CYP2D6; assay type: ADME
[31] = Clearance in rat at 1.6 mg/kg, iv and […] mg/kg, po; assay type: ADME, organism-based; details: in vivo
[32] = target: Cytochrome P450 1A2 (Homo sapiens, UniProt P05177); assay: Inhibition of human CYP1A2; assay type: ADME
Chain of Cytochrome P450 1A2 (P05177 whole entry): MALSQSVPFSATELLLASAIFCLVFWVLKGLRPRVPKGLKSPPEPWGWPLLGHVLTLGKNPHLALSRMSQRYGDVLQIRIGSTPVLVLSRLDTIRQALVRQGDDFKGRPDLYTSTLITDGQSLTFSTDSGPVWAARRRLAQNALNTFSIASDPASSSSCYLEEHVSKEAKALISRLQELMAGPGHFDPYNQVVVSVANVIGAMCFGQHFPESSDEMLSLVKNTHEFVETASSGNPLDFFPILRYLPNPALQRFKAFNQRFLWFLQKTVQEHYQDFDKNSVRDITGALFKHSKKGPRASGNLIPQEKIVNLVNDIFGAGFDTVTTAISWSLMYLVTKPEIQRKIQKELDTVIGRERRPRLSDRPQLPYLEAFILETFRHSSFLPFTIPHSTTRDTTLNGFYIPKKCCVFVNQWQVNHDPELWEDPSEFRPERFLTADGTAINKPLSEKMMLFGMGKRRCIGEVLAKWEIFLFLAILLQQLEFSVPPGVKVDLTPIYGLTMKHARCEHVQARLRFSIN

Cc1cc(O)c2c(c1)S(=O)(=O)N=C(Nc1ccccc1Br)N2
IC50 [1]: 0.28 µM

CC(=O)c1ccccc1NC1=Nc2c(O)cc(Cl)cc2S(=O)(=O)N1
IC50 [1]: 4.5 µM

O=S1(=O)N=C(Nc2cc(F)ccc2Br)Nc2c(O)cc(Cl)cc21
IC50 [1]: 3.9 µM

O=S1(=O)NC(Nc2cccc(F)c2Cl)=Nc2c(O)cc(Cl)cc21
IC50 [1]: 0.064 µM | IC50 [2]: 13 µM | IC50 [3]: 0.46 µM | solubility [4]: 160 µM (≈ 60.2 µg/mL)

O=S1(=O)N=C(Nc2ccccc2)Nc2c(O)cc(Cl)cc21
IC50 [1]: 2.4 µM

O=S1(=O)NC(NCc2ccccc2Cl)=Nc2c(O)cc(Cl)cc21
IC50 [1]: > 30 µM

O=S1(=O)NC(Nc2c(F)cccc2Br)=Nc2c(O)cc(Cl)cc21
IC50 [1]: 1.6 µM

O=S1(=O)NC(Nc2ccccc2Br)=Nc2c(O)cc(F)cc21
IC50 [1]: 0.36 µM

O=[N+]([O-])c1cc(O)c2c(c1)S(=O)(=O)N=C(Nc1ccccc1Br)N2
Ratio IC50 [5]: < 100 | IC50 [1]: 0.026 µM | IC50 [2]: 3.2 µM | IC50 [3]: 0.6 µM | solubility [4]: 233 µM (≈ 96.3 µg/mL)

O=S1(=O)NC(Nc2ccccc2-c2ccccc2)=Nc2c(O)cc(Cl)cc21
IC50 [1]: 0.23 µM

O=C(O)c1ccccc1NC1=Nc2c(O)cc(Cl)cc2S(=O)(=O)N1
IC50 [1]: > 30 µM

O=S1(=O)N=C(Nc2ccccc2F)Nc2c(O)cc(Cl)cc21
IC50 [1]: 0.74 µM

O=S1(=O)N=C(Nc2ccc(F)cc2Br)Nc2c(O)cc(Cl)cc21
IC50 [1]: 0.12 µM

Cc1ccccc1NC1=NS(=O)(=O)c2cc(Cl)cc(O)c2N1
IC50 [1]: 0.39 µM

O=S1(=O)N=C(Nc2ccccc2Cl)Nc2c(O)cc(Cl)cc21
Ratio IC50 [5]: < 100 | IC50 [1]: 0.092 µM | IC50 [2]: 24 µM | IC50 [3]: 0.52 µM | solubility [4]: 68 µM (≈ 24.4 µg/mL)

O=S1(=O)N=C(Nc2ccccc2N2CCOCC2)Nc2c(O)cc(Cl)cc21
IC50 [1]: > 30 µM

O=S1(=O)N=C(Nc2ccccc2Cl)Nc2c(O)cccc21
IC50 [1]: 5.2 µM

O=S1(=O)N=C(Nc2ccccc2Br)Nc2c(O)cc(Br)cc21
IC50 [1]: 0.07 µM

O=S1(=O)N=C(Nc2ccccc2Br)Nc2c(O)ccc(F)c21
IC50 [1]: 3 µM

O=S1(=O)N=C(Nc2cccc(Br)c2)Nc2c(O)cc(Cl)cc21
IC50 [1]: 6.1 µM

COc1ccccc1NC1=Nc2c(O)cc(Cl)cc2S(=O)(=O)N1
IC50 [1]: 0.25 µM

O=S1(=O)NC(Nc2ccc(Br)cc2)=Nc2c(O)cc(Cl)cc21
IC50 [1]: 5.1 µM

O=S1(=O)NC(NCc2ccccc2)=Nc2c(O)cc(Cl)cc21
IC50 [1]: 8 µM

O=S1(=O)N=C(NC2CCCC2)Nc2c(O)cc(Cl)cc21
IC50 [1]: 20 µM

O=S1(=O)NC(Nc2ccccc2C(F)(F)F)=Nc2c(O)cc(Cl)cc21
IC50 [1]: 0.83 µM

O=[N+]([O-])c1cc(O)c2c(c1)S(=O)(=O)N=C(Nc1ccccc1Oc1ccccc1)N2
IC50 [6]: > 25 µM | Ratio IC50 [5]: < 100 | IC50 [7]: > 25 µM | IC50 [1]: 0.054 µM | IC50 [8]: 1 µM | IC50 [9]: > 7.9 µM | IC50 [2]: 7.6 µM | IC50 [10]: > 25 µM | IC50 [11]: 7.9 µM | IC50 [3]: 0.49 µM | solubility [4]: 2 µM (≈ 0.853 µg/mL) | IC50 [12]: 25 µM | IC50 [13]: > 3.2 µM | IC50 [14]: 25 µM | IC50 [15]: > 3.2 µM | IC50 [16]: > 3.2 µM | IC50 [17]: > 3.2 µM | IC50 [18]: > 3.2 µM | IC50 [19]: > 10 µM | IC50 [20]: > 3.2 µM | IC50 [21]: > 25 µM | IC50 [22]: > 10 µM | IC50 [23]: 25 µM | IC50 [24]: > 25 µM

O=S1(=O)NC(Nc2ccccc2Br)=Nc2c(O)cc(Cl)cc21
IC50 [1]: 0.064 µM | IC50 [2]: 13 µM | IC50 [3]: 0.4 µM | solubility [4]: 31 µM (≈ 12.5 µg/mL)

O=S1(=O)NC(Nc2ccccc2OC(F)(F)F)=Nc2c(O)cc(Cl)cc21
IC50 [1]: 0.93 µM

O=S1(=O)N=C(Nc2ccccc2Br)Nc2c(O)ccc(Cl)c21
IC50 [1]: 0.48 µM

O=S1(=O)N=C(Nc2cccc(F)c2Cl)Nc2c(O)cc(Cl)cc21
Ratio IC50 [5]: < 100

O=S1(=O)N=C(Nc2ccccc2Oc2ccccc2)Nc2c(O)cc(Cl)cc21
Ratio IC50 [5]: < 100 | IC50 [1]: 0.054 µM | IC50 [2]: 20 µM | IC50 [3]: 0.32 µM | solubility [4]: < 1 µM

O=[N+]([O-])c1cc(O)c2c(c1)S(=O)(=O)N=C(Nc1ccccc1Cl)N2
IC50 [25]: > 25 µM | Ratio IC50 [5]: < 100 | IC50 [1]: 0.081 µM | IC50 [26]: 0.6 µM | IC50 [2]: 12 µM | Vd [27]: 0.53 L/kg | IC50 [3]: 1.1 µM | half-life [28]: 2 h | solubility [4]: 188 µM (≈ 69.3 µg/mL) | bioavailability [29]: 5% | IC50 [30]: > 25 µM | clearance [31]: 23 mL/min/kg | IC50 [32]: > 25 µM

O=S1(=O)N=C(Nc2ccccc2Br)Nc2c(O)cc(Cl)cc21
Ratio IC50 [5]: < 100

CC[C@@H](C)NC1=Nc2c(O)cc(Cl)cc2S(=O)(=O)N1
IC50 [1]: 15 µM
